Measured values of several laboratories.
Lines come from different studies, so protocols differ.
EGFR: Epidermal growth factor receptor (EGFR, Homo sapiens, UniProt P00533)
EGFR L858R: Epidermal growth factor receptor (EGFR, Homo sapiens, UniProt P00533, L858R)
EGFR G719C: Epidermal growth factor receptor (EGFR, Homo sapiens, UniProt P00533, G719C)
EGFR L861Q: Epidermal growth factor receptor (EGFR, Homo sapiens, UniProt P00533, L861Q)
EGFR L858R/T790M: Epidermal growth factor receptor (EGFR, Homo sapiens, UniProt P00533, L858R/T790M)
EGFR T790M: Epidermal growth factor receptor (EGFR, Homo sapiens, UniProt P00533, T790M)

SMILES | target | test | conditions | endpoint | value
Cc1ccc(Nc2nccc(N(C)c3ccc4c(C)n(C)nc4c3)n2)cc1S(N)(=O)=O | EGFR | cell-free assay | 0.5 µM | remaining signal | 91%
Cc1ccc(C(=O)Nc2ccc(CN3CCN(C)CC3)c(C(F)(F)F)c2)cc1C#Cc1cnc2cccnn12 | EGFR L858R | cell-free assay | 23.5 nM | remaining signal | 95%
c1cnn2ncc(-c3ccnc(N4CCC45COC5)n3)c2c1 | EGFR L858R | binding | 1 µM | remaining binding | 84%
Cc1nc(Cc2cccc(C(F)(F)F)c2)sc1-c1ccc(C(N)=O)nc1 | EGFR G719C | cell-free assay, competition with immobilised ligand | 1 µM | remaining binding | 94%
Cc1sc(C(=O)NC2COC2)cc1-n1cc(NC(=O)Nc2c(F)cccc2Cl)cn1 | EGFR | enzyme activity, inhibitor | 10 µM | remaining activity | 98.5%
Cc1cc(NC(=O)c2cccc3cc(-c4cccc5[nH]nc(N)c45)ccc23)ccc1F | EGFR L861Q | enzyme activity, inhibitor | 0.1 µM | activity vs control | 95%
COc1cc(N(C)CCN(C)C)c(NC(=O)/C=C/C(C)C)cc1Nc1nc(Nc2cnn(C)c2)c2sccc2n1 | EGFR L858R/T790M | enzyme activity, inhibitor, ELISA | 0.1 µM | inhibition | 34.6%
NS(=O)(=O)c1cc(NC(=O)C2(c3ccccc3Cl)CC2)ccc1Oc1cccc(Cl)c1 | Epidermal growth factor receptor (EGFR, Homo sapiens, UniProt P00533, G719S) | cell-free assay, competition with immobilised ligand | 1 µM | remaining binding | 98%
COc1cc2ncnc(Nc3ccc(Oc4ccccc4)cc3C)c2cc1OC | EGFR L861Q | enzyme activity, inhibitor | 1 µM | inhibition | 76%
CC/C(=N\NC(=O)NCc1cccc(O)c1)c1ccc(O)c(C)c1O | EGFR | enzyme activity, inhibitor | 0.1 µM | inhibition | 4.5%
C/C=C/C(=O)Nc1cc(Nc2nc(Nc3cnn(C)c3)c3sccc3n2)c(OC)cc1N(C)CCN(C)C | EGFR L858R/T790M | enzyme activity, inhibitor, ELISA | 0.1 µM | inhibition | 18.3%
O=C(O)[C@@H]1[C@@H](Cn2nnc3ccccc3c2=O)CC[C@H]1C(=O)c1ccc(OCCC2CCOCC2)cc1 | EGFR T790M | cell-free assay, competition with immobilised ligand | 1 µM | remaining binding | 94%
Nc1ncnc2occ(-c3ccc(NC(=O)Nc4cc(C(F)(F)F)ccc4F)cc3)c12 | EGFR G719C | cell-free assay | 20 µM | remaining signal | 4.2%
N[C@@H]1CCN(c2nccc(-c3cnn4ncccc34)n2)C1 | Epidermal growth factor receptor (EGFR, Homo sapiens, UniProt P00533, del752-759) | binding | 1 µM | remaining binding | 100%
CN(C)c1ncnc(-c2ccc3nc(Nc4cc(CN5CCN(C(=O)CC(F)(F)F)CC5)ccn4)[nH]c3c2)c1Cl | EGFR L858R | cell-free assay, competition with immobilised ligand | 1 µM | remaining binding | 100%
CC(C)[C@@H]1NC(=O)[C@H](CCCNC(=N)N)NC(=O)[C@H](Cc2ccc(O)cc2)NC(=O)[C@H](C(C)C)NC(=O)[C@H](C(C)C)NC(=O)[C@H](CCCNC(=N)N)NC(=O)[C@H](CC(=O)O)NC(=O)[C@H](CC(=O)O)NC(=O)[C@H](C)NC(=O)[C@H](Cc2ccc(O)cc2)NC(=O)[C@H](Cc2ccc(O)cc2)NC(=O)[C@H](Cc2ccccc2)NC(=O)[C@@H](Cc2ccc(O)cc2)NC(=O)CSC[C@@H](C(=O)NCC(N)=O)NC(=O)[C@H](C)NC1=O | EGFR | binding, SPR |  | kon | 166000 M⁻¹ s⁻¹
Cc1c(C(=O)O)cc(-c2ccc(C3CCNCC3)cc2)c2ccc(-c3ccc(C(F)(F)F)cc3)cc12 | Epidermal growth factor receptor (EGFR, Homo sapiens, UniProt P00533, del747-750/T751S) | cell-free assay, competition with immobilised ligand | 1 µM | remaining binding | 100%
CN(CCCC(F)(F)F)c1nccc(-c2cnn3ncccc23)n1 | EGFR T790M | binding | 1 µM | remaining binding | 78%
CN([C@@H]1CCc2c(CC(=O)O)c3cc(S(C)(=O)=O)ccc3n2C1)S(=O)(=O)c1ccc(F)cc1 | EGFR L858R/T790M | cell-free assay, competition with immobilised ligand | 1 µM | remaining binding | 100%
F[C@@H]1CCN(c2nccc(-c3cnn4ncccc34)n2)C1 | EGFR G719C | binding | 1 µM | remaining binding | 100%
